This is an account of results in the EternaBench riboswitch data.

By apparent Kd is commonly meant the concentration giving half-maximal binding under the conditions of the assay.

Data set [1] concerns MS2 coat protein. Description: apparent Kd, MS2 coat protein; higher = weaker binding; RNA-MaP array; tryptophan 2.4 mM where present. The gist of the method:
(§1)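 Stalled E. coli RNA polymerase produced the designs on Illumina sequencing-chip clusters. SNAP-549-labelled MS2 coat protein was added from 0.7 or 1.5 nM, doubling to 3 µM, without and then with constant ligand, in 100 mM Tris-HCl pH 7.5, 80 mM KCl, 4 mM MgCl2, BSA, DTT, yeast tRNA and Tween-20. The apparent Kd is the median of filtered per-cluster fits of green signal normalised to red-channel RNA signal and control-cluster median Fmax.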

The subject of data set [2] is MS2 coat protein. Description: apparent Kd, MS2 coat protein; higher = weaker binding; RNA-MaP array; theophylline 2 mM where present. Put shortly: as §1
Setting [3] is: designed as: ON switch for tryptophan, no ligand.
Where [4] appears, read: ligand present: tryptophan, designed as: ON switch for tryptophan.
Where [5] appears, read: designed as: ON switch for theophylline, no ligand.
Setting [6] is: ligand present: theophylline, designed as: ON switch for theophylline.
Setting [7] is: designed as: OFF switch for theophylline, no ligand.
[8] abbreviates: ligand present: theophylline, designed as: OFF switch for theophylline.

“UAAUCCGGUCCUCGAUAGGUGAUCCUCUAACGAGGACCGGUACGGCCGCCACUCGAUAACAUGAGGAUCACCCAUGUAAUAAUAA”: the “apparent Kd” value worked out at 0.044 µM in the data set on MS2 coat protein [1] (designed as: OFF switch for tryptophan, no ligand) and 0.0338 µM in the data set on MS2 coat protein [1] (ligand present: tryptophan, designed as: OFF switch for tryptophan).
“CAAAAUAUAACGGCCGCCACUUACUCAUGAGGUAACAACAUGAGGAUCACCCAUGUUUGAGGAUCAAGGACCGGGUUAUAUUUUG”: the “apparent Kd” value with MS2 coat protein [1] (setting [3]) stood at 0.0307 µM; in the data set on MS2 coat protein [1] (setting [4]), 0.017 µM.
Take “GGUUACUCUACGGCCGCCACUGAUUAUUUAUAAUCCUGUACAUAAACAUGAGGAUCACCCAUGUACAGGACCGGGUAGUGUAACC”: the results for the “apparent Kd” value in the data set with MS2 coat protein [1] (setting [3]) and in the data set with MS2 coat protein [1] (setting [4]) were 0.0338 µM and 0.0294 µM, respectively.
“UAUUUUGGGCGCGAGCCCGGGAUAAUUGAUACCAGUGAAGAAGAGCGCCCUUGGCAGCGAAUCCUAACAUGAGGAUCACCCAUGU”: the results for the “apparent Kd” value in the data set on MS2 coat protein [2] (setting [5]) and in the data set on MS2 coat protein [2] (setting [6]) were 0.0475 µM and 0.06 µM, respectively.
For “AACAUGAGGAUCACCCAUGUCAUGUUGGAUACCAGCCAAUAAUAAGGCCCUUGGCAGCUAUAGAUCGAUGAUCCAUGAGGAUCAC”, the figures for the “apparent Kd” value in the data set with MS2 coat protein [2] (setting [7]) and with MS2 coat protein [2] (setting [8]) were 0.0345 µM and 0.0253 µM, respectively.
For the sequence “AAAUAAUAUUAAUUAAUUAUAUUAUUCUGACGAGGACCGGUACGGCCGCCACUCGGCCCAUGGUACAUGAGGAUCACCCAUGUCU”, the “apparent Kd” value came to 0.0176 µM in the data set on MS2 coat protein [1] (setting [3]) and 0.0136 µM in the data set with MS2 coat protein [1] (setting [4]).
On to “AAAACACAUGAGGAUCACCCAUGUCAUGAUACCAGUCCACAUGAGGACCCUUGGCAGCAUAAAAUGGGUAACAUGAGGAUAACCC”, for which the “apparent Kd” value is 0.0296 µM with MS2 coat protein [2] (setting [7]) and 0.0828 µM in the data set on MS2 coat protein [2] (setting [8]).
In the case of “AUCGUACCUGAUGAUACCAGCAUGUGCUCGUAACAUGAGGAUCACCCAUGUGAUCAGUGAUGCCCUUGGCAGCAUGAUCGGUGCA”, the “apparent Kd” value in the data set on MS2 coat protein [2] (setting [5]) stood at 0.169 µM; in the data set with MS2 coat protein [2] (setting [6]), 0.0193 µM.
The corresponding values for “AAUUAAUUAACCGAUACCAGCCAACCAAAACAUGAGGAUCACCCAUGUAAGAAGAAGGGUGGCCCUUGGCAGCGGUUAAUUAAUU” are 0.0278 µM and 0.00907 µM.
The corresponding values for “AUUGGGUUAUCAGAUACCAGACUAUUCUAGACAUGAGGAUCACCCAUGUAUUGGGUUUUCGUCCCUUGGCAGCUGUUAAGUUUAA” are 0.167 µM and 0.113 µM.
The matching figures for “UUAAGAGGCUAUCAAAUUUGAUUUUGUGAUACCAGAAUAAUUUUAUUCCCUUGGCAGCAUGACAUGAGGAUCACCCAUGUGUCUU”: 0.0354 µM and 0.0302 µM.
As to “GGUGUAUCCAUCGAUACCAGCCACCACCGAUAGACCACAUGAGGAUCACCCAUGUUGGGUGGCCCUUGGCAGCGGUGGCUGUGCC”, the “apparent Kd” value in the data set on MS2 coat protein [2] (setting [5]) was found to be 0.317 µM; in the data set with MS2 coat protein [2] (setting [6]) it was 0.172 µM.
For “AAUAAGUACUUUGAUACCAGCCUGCCAUCAUGCUAAUUUACAUGAGGAUCACCCAUGUUAGGCCCUUGGCAGCAAAGUGCAAUAA”, the entries for the “apparent Kd” value in the data set with MS2 coat protein [2] (setting [7]) and with MS2 coat protein [2] (setting [8]) were 0.0125 µM and 0.0256 µM, respectively.
Consider “ACAUGAACAUGAGGAUCACCCAUGUGGGAUACCAGCGUGUAUGAGCGCCCUUGGCAGCUCAUGACAUGAGGAUCACCCAUGUUGG”, for which the entries for the “apparent Kd” value in the data set on MS2 coat protein [2] (setting [7]) and in the data set on MS2 coat protein [2] (setting [8]) were 0.262 µM and 0.453 µM, respectively.
The corresponding values for “CAAACAUGAGGAUCACCCAUGUAAUCAGAUACCAGUGACGAAAGUCACCCUUGGCAGCUGAGUACAUUAGUUCUAAGGUGUUUGA” are 0.0446 µM and 0.0502 µM.
The corresponding values for “ACGAACGAUAGUGAUACCAGACGUACAUGAGGAUCACCCAUGUUGUAAACAUGGUUAAUAGUCCCUUGGCAGCACGAUAAGUUCG” are 0.575 µM and 0.499 µM.
Take “UGACAUUGCUGCGAUACCAGACAUGAGGAUCACCCAUGUACCAAGAAAACGUACAUAAAUGUCCCUUGGCAGCGCAGCAAUGUCU”: the “apparent Kd” value in the data set on MS2 coat protein [2] (setting [7]) is 0.524 µM; in the data set with MS2 coat protein [2] (setting [8]), 1.36 µM.
Regarding “ACGACGCAUAGUGAUACCAGUAGAACAUGAGGAUCACCCAUGUCUGUGACGCACCACCUCUGCCCUUGGCAGCACUAUGCGUCAG”, the figures for the “apparent Kd” value in the data set with MS2 coat protein [2] (setting [5]) and in the data set with MS2 coat protein [2] (setting [6]) were 0.0227 µM and 0.0229 µM, respectively.
The corresponding values for “UGUUUUAAAAGUGAUACCAGACAAACAUGAGGAUCACCCAUGUAACAUGAGAGAUAAUAAGUCCCUUGGCAGCACAUAAUUAGUA” are 0.0318 µM and 0.0264 µM.
With “AUCGUACCUGAUGAUACCAGCAUGUGAUCGUAACAUGAGGAUCACCCAUGUAAUCAGUGAUGCCCUUGGCAGCAUGAUCGGUACA”, the “apparent Kd” value is 0.0977 µM in the data set on MS2 coat protein [2] (setting [5]) and 0.0205 µM in the data set on MS2 coat protein [2] (setting [6]).
The matching figures for “UCUUUCUUUGUAGAUACCAGCAUGUUAAGUUUCUUUUGACAUGAGGAUCACCCAUGUACAUGCCCUUGGCAGCUACAUUUUCUUU”: 0.0152 µM and 0.0165 µM.
On to “GUCAGUAGAACAGAUACCAGUCAAAGGCUGUGAUCUCAUAACAUGAGGAUCACCCAUGUUGACCCUUGGCAGCUGUGGGCGAGGG”, for which the “apparent Kd” value in the data set with MS2 coat protein [2] (setting [7]) came out at 0.0452 µM; in the data set on MS2 coat protein [2] (setting [8]), 0.391 µM.
